In ChEMBL document CHEMBL4145604, “Jizanpeptins, Cyanobacterial Protease Inhibitors from a Symploca sp. Cyanobacterium Collected in the Red Sea” (J Nat Prod, 2018):
pIC50: −log10 of the molar value. Active and inactive are the calls of the source. No cut-off for these calls is given here. *1 amine or outer side, *2 acyl side, *3 side chain or, on linkers, in order; H or OH if unused. Where a SMILES comes first, the peptide text is derived from it. Bridges are numbered along the chain shown (N, C = ends). [ ]: non-standard residue; d: D form. The star is where a group is joined. Ahp(3S,6R)alloIle = CC[C@@H](C)[C@@H](C(=O)[*:2])N1C(=O)[C@@H](N[*:1])CC[C@H]1O; Propanoyl(2R-OMe,3-OSO3H) = CO[C@H](COS(=O)(=O)O)C(=O)*; NMeTyr(3-Br,OMe) = CN[C@@H](Cc1ccc(OC)c(Br)c1)C(=O)O; Cit = NC(=O)NCCC[C@H](N)C(=O)O; Butyryl = CCCC(=O)*

Experiments:
[1] = (§1) Inhibition of chymotrypsin (unknown origin) assessed as reduction in conversion of N-benzoyl-L-tyrosine ethyl ester to N-benzoyl-L-tyrosine incubated for 3 mins measured for 30 secs by spectrophotometric method; design: species or system Homo sapiens
[2] = tested on: HeLa; experiment: Antiproliferative activity against human HeLa cells up to 3 uM after 72 hrs by MTT assay; format: functional, cell-based
[3] = molecular target: Trypsin (Homo sapiens, UniProt P07477+P07478+P35030); experiment: Inhibition of trypsin (unknown origin) assessed as reduction in conversion of N-benzoyl-L-arginine ethyl ester hydrochloride to N-benzoyl-L-arginine incubated for 5 mins measured for 30 secs by spectrophotometric method; format: protein assay
[4] = species: Homo sapiens; experiment: Selectivity ratio of IC50 for chymotrypsin (unknown origin) to IC50 for trypsin (unknown origin)
[5] = tested on: NCI-H460; experiment: Antiproliferative activity against human NCI-H460 cells up to 3 uM after 72 hrs by MTT assay; format: functional, cell-based
How it was run: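 NCI-H460 cells exposed for 72 h to 30 nM–3 μM compound from DMSO stocks, final DMSO 0.1%; apratoxin A (30 nM) positive control; MTT viability end-point, vehicle-treated cells set as 100%.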

[6] = species: Homo sapiens; experiment: as §1

SMILES	pIC50 [1]	Activity [2]	IC50 [3]	Ratio IC50 [4]	Activity [5]	inhibition [6]	inhibition [3]
CC[C@@H](C)[C@H]1C(=O)N(C)[C@@H](Cc2ccc(OC)c(Br)c2)C(=O)N[C@@H]([C@@H](C)CC)C(=O)O[C@H](C)[C@H](NC(=O)[C@H](NC(=O)[C@@H](COS(=O)(=O)O)OC)C(C)C)C(=O)N[C@@H](CCCNC(=N)N)C(=O)N[C@H]2CC[C@@H](O)N1C2=O	< 5.00	inactive	150 nM	10 to 66	inactive		
CC[C@@H](C)[C@H]1C(=O)N(C)[C@@H](Cc2ccc(OC)c(Br)c2)C(=O)N[C@@H]([C@@H](C)CC)C(=O)O[C@H](C)[C@H](NC(=O)[C@H](NC(=O)[C@H](O)COS(=O)(=O)O)C(C)C)C(=O)N[C@@H](CCCCN)C(=O)N[C@H]2CC[C@@H](O)N1C2=O	< 5.00	inactive	160 nM	10 to 66	inactive		
CCCC(=O)N[C@H](CCC(N)=O)C(=O)N[C@@H]1C(=O)N[C@@H](CCCNC(N)=O)C(=O)N[C@H]2CC[C@@H](O)N(C2=O)[C@@H]([C@H](C)CC)C(=O)N(C)[C@@H](Cc2ccc(OC)c(Br)c2)C(=O)N[C@@H](C(C)C)C(=O)O[C@@H]1C (Butyryl-[dQ]T[Cit][Ahp(3S,6R)alloIle][NMeTyr(3-Br,OMe)]V; ester 2-C)					Active	Active	Active
CC[C@@H](C)[C@H]1C(=O)N(C)[C@@H](Cc2ccc(OC)c(Br)c2)C(=O)N[C@@H]([C@@H](C)CC)C(=O)O[C@H](C)[C@H](NC(=O)[C@H](NC(=O)[C@@H](COS(=O)(=O)O)OC)C(C)C)C(=O)N[C@@H](CCCCN)C(=O)N[C@H]2CC[C@@H](O)N1C2=O	< 5.00	inactive	190 nM	10 to 66	inactive		
CC[C@@H](C)[C@H]1C(=O)N(C)[C@@H](Cc2ccc(OC)c(Br)c2)C(=O)N[C@@H]([C@@H](C)CC)C(=O)O[C@H](C)[C@H](NC(=O)[C@@H](NC(=O)[C@@H](COS(=O)(=O)O)OC)C(C)C)C(=O)N[C@@H](CCCCN)C(=O)N[C@H]2CC[C@@H](O)N1C2=O	5.85	inactive	72 nM	19	inactive		
CC[C@@H](C)[C@H]1C(=O)N(C)[C@@H](Cc2ccc(OC)c(Br)c2)C(=O)N[C@@H]([C@@H](C)CC)C(=O)O[C@H](C)[C@H](NC(=O)[C@@H](NC(=O)[C@@H](COS(=O)(=O)O)OC)[C@@H](C)CC)C(=O)N[C@@H](CCCCN)C(=O)N[C@H]2CC[C@@H](O)N1C2=O ({Propanoyl(2R-OMe,3-OSO3H)}-ITK[Ahp(3S,6R)alloIle][NMeTyr(3-Br,OMe)]I; ester 2-C)	< 5.00	inactive	1000 nM	10 to 66	inactive		
